# Test results from the RNAGym collection of RNA variant scans (doi:10.1126/science.aae0568).
# This sample holds only a part of the variants without activity.
# B1: tRNA (parent)
# chain: GUUCCGUUGGCGUAAUGGUAACGCGUCUCCCUCCUAAGGAGAAGACUGCGGGUUCGAGUCCCGUACGGAACG
# Variants of: B1
# Assay: yeast fitness relative to wild type (ratio to wild type); higher = fitter; tRNA-Arg(CCU), competitive growth, 37 C, YPD
# Outline: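 Amplicons of the tRNA-Arg(CCU) gene were sequenced, 100-nucleotide paired-end, from the start population and from each end population of a pooled yeast competition. The competition, in six parallel replicates, lasted 24 hours in YPD at 37°C. Fitness relative to wild type was calculated from changes in genotype frequencies. Genotypes had to have ≥ 100 starting reads, and estimates < 0.5 were set to 0.5.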
row,Variant,yeast fitness
1,C11U C22U C34A A40U,≤ 0.5
2,C11G C55G A57C,≤ 0.5
3,C11A G18A,0.58
4,C11G A20G A43U U47A A65U G67C,≤ 0.5
5,C11G A15C G48C C55G G67C A70U,≤ 0.5
6,C11A U26C C29G C31U,0.655
7,C11G G41C,0.662
8,C11A G44C G56A C66U,0.552
9,C11U A21U C55A,0.632
10,C11G C55G,0.594
11,C11A U13A C31G C55U,≤ 0.5
12,C11U A37G G51A,0.568
13,C11G G39C G50C,0.545
14,C11G G58A A70G,0.659
15,C11U C22A C29G C33U A70C,0.551
16,C11A C62G G63A,≤ 0.5
17,C11G A21U C30A G44A G52C A65U,0.507
18,C11U C22U U54C G56C G58A,≤ 0.5
19,C11G U13G A21G G63A,≤ 0.5
20,C11G G41C C55U G58A,≤ 0.5
21,C11U C22G C62U G68C,0.542

row,Variant,yeast fitness
1,C11G G67A,0.635
2,C11G U16A C29U,≤ 0.5
3,C11U C22A A40U C46U C61U,≤ 0.5
4,C11G G12A C27U A43G,≤ 0.5
5,C11A G23C A42C A43C,≤ 0.5
6,C11A G18C A45C A57C G68C,≤ 0.5
7,C11G U32A A37C G39A A43G G58C C60A C62U,≤ 0.5
8,C11G C31U G41C,≤ 0.5
9,C11G C31U,0.632
10,C11G A21U A42U,≤ 0.5
11,C11U C22G A36G,0.675
12,C11A U28G C33A A42C,≤ 0.5
13,C11G G12C,0.7
14,C11U A42C C49U,0.734
15,C11G A20C C49A U54G,≤ 0.5
16,C11G A36C U47C C49U A69C,≤ 0.5
17,C11A C46U U64C,≤ 0.5
18,C11G C46G,0.75
19,C11G C46A,0.576
20,C11G G12A C24A C30G G44C C61G,≤ 0.5
21,C11U A20C C49G G67A,≤ 0.5

row,Variant,yeast fitness
1,C11U A15U G56C,≤ 0.5
2,C11U C31U G39C A40U,0.544
3,C11U C30G A40C C61U,≤ 0.5
4,C11U A40G G44C U53C C55A A65U,≤ 0.5
5,C11U C22G C34G A70C,≤ 0.5
6,C11G A15G C24G C46G G67A,≤ 0.5
7,C11U C29A A36U G50C C55G C61G,0.592
8,C11G G23C G39A,0.525
9,C11A G52C G67A,≤ 0.5
10,C11U A20U C24U C29A U59A G67C A69C,≤ 0.5
11,C11G C29U A36C A42G C46G,≤ 0.5
12,C11U A20G C29G C34G U54C,≤ 0.5
13,C11G C60G G67C,0.667
14,C11G A37C A45U G68C,≤ 0.5
15,C11G C27G C66U,≤ 0.5
16,C11U A20U G39A U64C A65C,≤ 0.5
17,C11G C66A A69U,≤ 0.5
18,C11G C49G C66A G67U,≤ 0.5
19,C11G U19A C31U A43G G52C,≤ 0.5
20,C11U C31G C49U G67A,≤ 0.5
21,C11G G17A A20U C33G A43C C61G A65G,≤ 0.5

row,Variant,yeast fitness
1,C11G G41A U53C,≤ 0.5
2,C11G G25A G56A C60A C62U G68C,≤ 0.5
3,C11U A14G C27U C31U A36C G44C A45G G56C,≤ 0.5
4,C11U A14G A57G U59C A69U,≤ 0.5
5,C11U A21G C29G C61G,≤ 0.5
6,C11U C24G U59A C60A,≤ 0.5
7,C11U A37C A42G A43U C62A,≤ 0.5
8,C11G C66A,≤ 0.5
9,C11G C66U,0.615
10,C11U C31U C46G U47A A65C,≤ 0.5
11,C11U A21G A37U G41A,≤ 0.5
12,C11G C22G A45C,≤ 0.5
13,C11G G48A,0.582
14,C11U C24G A36C A37G A70C,≤ 0.5
15,C11U C24G C33A A40C C66U,0.743
16,C11U A36U A70U,0.694
17,C11U C24U C29G G38A A40C C61A A65G,≤ 0.5
18,C11G C29A,0.518
19,C11G U26A U35A G67C,≤ 0.5
20,C11G A20U A45C,≤ 0.5
21,C11U A20C C22G,0.576
